14 molecules from PubChem BioAssay can be followed below.

The structures appear in SMILES notation. Active and inactive are the calls of the source.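 Rule for the calls, unless noted: active = fluorescence slope after compound addition differing from the mean of all tested samples at 99.7% confidence, mostly higher but some lower; inactive = the rest.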

Assay [1] in a line: inhibitors of TNFa-induced NFkB p65 translocation, primary screen, imaging, HUVEC, MLSMR starter and 10KST1 sets (AID 438;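 active = inhibition above 20% together with a positive visual image hit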;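 note: compound added about 3h40 before a 20 min TNFalpha stimulation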;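 for inhibition: signal is the nuclear over cytoplasmic p65 intensity ratio per well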). The note with it: HUVEC TNFa-induced p65 nuclear translocation; cell count: measured here: nuclei count (cytotoxicity indicator), at 2.08 µM; inhibition: at 2 µM, stronger effect = higher value, 0% TNFa-plus-vehicle, 100% no-TNFa wells.
Assay [2] can be described thus: inhibitors of mutant huntingtin aggregation, primary screen, imaging, exon1htt(103Q)mCFP cells, high-content imaging (AID 483;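 active = visual image review flags a hit and inhibition of aggregation exceeds 20%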;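 note: compound exposure lasted 3 days before fixation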;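 for nuclei count: percent of the per-plate median nuclei count of sample wells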). The note with it: exon1htt(103Q)mCFP cell line, aggregate imaging, at 2 µM; inhibition of aggregation: stronger effect = higher value; nuclei count: measured here: cell count, toxicity.
Assay [3] in a line: inhibitors of E-selectin induction by TNFa, primary screen, imaging, HUVEC, immunofluorescence, MLSMR starter and 10KST1 sets (AID 487;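 active = visually confirmed hit in the image check and inhibition above 20%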;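 for inhibition: signal is fraction of cell area covered by stained E-selectin grains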;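 for nuclei count: 100% = median nuclei count of all wells on the same plate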). The note with it: HUVEC TNFalpha-induced E-selectin immunofluorescence imaging, at 2 µM; inhibition: stronger effect = higher value; nuclei count: measured here: cell number, toxicity.
For assay [4], the target named is Voltage-gated potassium channel subunit beta-2 (Rattus norvegicus) (UniProt P62483). Description: KvBeta enzyme negative modulators, primary screen, biochemical, NADPH fluorescence (AID 622;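 active = fluorescence slope higher than the sample average by over 3 SD, cut at about -0.22 in these data, passing the limit was not always enough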;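 note: slope of raw intensity against log time taken from 70 to 1610 s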). The note with it: recombinant KvBeta, 4-cyanobenzaldehyde reduction, at 10 µM, stronger effect = higher value.
For assay [5] the target is unchanged. Put plainly: KvBeta positive modulators, primary screen, biochemical, NADPH fluorescence (AID 623;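 active = NADPH fluorescence slope more negative than the mean of all samples by about 3 SD, 99.7% confidence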;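 note: fluorescence intensity change per second fitted from 20 to 320 s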). To be noted: Recombinant KvBeta, NADPH fluorescence decrease slope, 10 min; at 10 µM; stronger effect = lower value.
Assay [6] has as its target Muscarinic acetylcholine receptor M4 (Homo sapiens) (UniProt P08173). Put plainly: compounds altering M4/GIRK thallium flux, either direction, primary screen, M4 allosteric agonist project, cell-based, HEK293 M4/GIRK, BTC-AM (AID 625).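 Note: thallium influx through GIRK channels coupled to M4 in HEK293 cells with BTC-AM dye.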 The note with it: at 10 µM, actives lie on both sides. An outline of the steps: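 Material: HEK293 cells with M4 receptor and GIRK channels; Times: cells overnight at 37 °C, BTC-AM loading 1 h, reads 2 min total; Technique: kinetic BTC-AM fluorescence sampled at 1 Hz, 10 s pre-addition baseline; Read-out basis: slope over 15–24 s of trace normalized to starting intensity; Controls: carbachol positive, DMSO negative.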

A short description of assay [7]: inhibitors of Sendai virus-induced IRF3 signaling, primary screen, TLR/RLR signaling modifier project, cell-based, Sendai virus stimulus, luciferase, 10K MLSCN set (AID 602276;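 active = inhibition at or above 50% at 10 µM; inactive = inhibition below 50%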;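 note: firefly luciferase from ISG56 promoter only with Renilla not read in this screen; 0% = Sendai virus plus DMSO and 100% = medium plus DMSO without virus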). The note with it: HEK293 RL24 IRF3 luciferase reporter, at 10 µM, stronger effect = higher value.
The nature of assay [8]: inhibitors of poly I:C-induced TLR3 signaling, primary screen, cell-based, poly I:C stimulus, luciferase, 10K MLSCN set (AID 602277;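 active = inhibition of the reporter signal at or above 50%; inactive = inhibition below 50%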). The note with it: HEK293-TLR3 RL24 IRF3 luciferase reporter, at 10 µM, stronger effect = higher value. Background: A reporter such as luciferase makes a cellular process visible.

Chain of Voltage-gated potassium channel subunit beta-2 (Rattus norvegicus) (P62483 whole entry, looked up): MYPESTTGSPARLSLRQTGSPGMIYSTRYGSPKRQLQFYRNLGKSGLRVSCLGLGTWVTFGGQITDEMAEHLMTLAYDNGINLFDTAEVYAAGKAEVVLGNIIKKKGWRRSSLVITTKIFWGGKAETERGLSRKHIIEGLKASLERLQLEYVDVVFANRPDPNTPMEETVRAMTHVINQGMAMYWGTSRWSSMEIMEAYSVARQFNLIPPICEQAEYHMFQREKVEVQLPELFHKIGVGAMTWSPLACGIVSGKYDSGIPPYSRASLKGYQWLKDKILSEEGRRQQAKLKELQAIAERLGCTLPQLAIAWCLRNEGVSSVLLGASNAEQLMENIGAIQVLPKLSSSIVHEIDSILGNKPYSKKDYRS
Chain of Muscarinic acetylcholine receptor M4 (Homo sapiens) (P08173 whole entry, looked up): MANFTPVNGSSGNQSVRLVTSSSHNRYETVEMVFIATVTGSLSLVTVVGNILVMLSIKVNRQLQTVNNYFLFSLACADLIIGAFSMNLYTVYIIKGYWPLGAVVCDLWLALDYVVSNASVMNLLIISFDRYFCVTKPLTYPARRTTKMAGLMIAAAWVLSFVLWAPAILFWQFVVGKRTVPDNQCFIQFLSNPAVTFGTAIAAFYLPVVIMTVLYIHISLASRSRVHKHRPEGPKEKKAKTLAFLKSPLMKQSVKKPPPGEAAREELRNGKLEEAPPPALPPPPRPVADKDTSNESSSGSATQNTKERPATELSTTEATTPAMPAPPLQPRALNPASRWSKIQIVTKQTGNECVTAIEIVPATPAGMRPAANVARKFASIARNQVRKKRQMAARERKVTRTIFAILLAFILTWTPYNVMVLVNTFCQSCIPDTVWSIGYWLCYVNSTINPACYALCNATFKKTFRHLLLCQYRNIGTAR

One may read the inhibition as the relative decrease from the control value, in per cent. As for `COc1ccccc1CNC(=O)C1CCN(S(=O)(=O)N2CCCCC2)CC1`, the cell count in assay [1] was determined as 571. For the same molecule, the inhibition in assay [1] was -1.8% (inactive); in assay [3], -44.6% (inactive); in assay [7], 14% (inactive); in assay [8] it was 21.7% (inactive). Also, the inhibition of aggregation in assay [2] was 4.5% (inactive). For the same molecule, the nuclei count was determined as 102% in assay [2] and 89.6% in assay [3]. The fluorescence slope was -0.426 (inactive) in assay [4] and 0.00585 (inactive) in assay [6]. Also, the NADPH fluorescence slope in assay [5] is -3.4e-05 (inactive).
Take `CCSc1nnc(NC(=O)c2nn(C(C)C)c(=O)c3ccccc23)s1`: in assay [1], the cell count came out at 221. The inhibition in assay [1] was 3.9% (inactive); in assay [3], 31.6% (inactive); in assay [7], 9.39% (inactive); in assay [8], 11.7% (inactive). Further, the inhibition of aggregation in assay [2] is 15.4% (inactive). Moreover, the nuclei count in assay [2] stood at 71.5%; in assay [3], 94%. Further, the fluorescence slope in assay [4] is -0.408 (inactive); in assay [6], 0.00464 (inactive). Moreover, the NADPH fluorescence slope in assay [5] is -0.000337 (inactive).
In the case of `Cc1ccc(-n2c(=O)c3sccc3n(CC(=O)NCc3ccco3)c2=O)cc1`, in assay [1], the cell count came to 488. Besides, the inhibition in assay [1] was 0.3% (inactive); in assay [3] it was -9.8% (inactive); in assay [7] it was 6.07% (inactive); in assay [8], 12.8% (inactive). Further, the inhibition of aggregation in assay [2] was 21.9% (inactive). Also, the nuclei count stood at 103% in assay [2] and 108% in assay [3]. The fluorescence slope was -0.579 (inactive) in assay [4] and 0.0056 (inactive) in assay [6]. Moreover, the NADPH fluorescence slope in assay [5] is -3.1e-05 (inactive).
As for `CC(Oc1ccc2oc(-c3ccccc3)c(C(=O)O)c2c1)C(=O)O` (centres undefined), in assay [1], the cell count was found to be 371. The inhibition in assay [1] was 10.6% (inactive); in assay [3], 27.6% (inactive); in assay [7] it was 7.55% (inactive); in assay [8], 16.2% (inactive). In addition, the inhibition of aggregation in assay [2] was 9% (inactive). For the same molecule, the nuclei count was 104% in assay [2] and 89.9% in assay [3]. The fluorescence slope in assay [4] was -0.158 (inactive); in assay [6], 0.00531 (inactive). Moreover, in assay [5], the NADPH fluorescence slope was -5.4e-05 (inactive).
`Cc1nc2sc3c(c2c(=O)o1)CCC3`: in assay [1], the cell count turned out to be 619. Moreover, the inhibition in assay [1] was 2.1% (inactive); in assay [3], 0.3% (inactive); in assay [7], 16.2% (inactive); in assay [8], 22.8% (inactive). In addition, the inhibition of aggregation in assay [2] was -0.2% (inactive). The figures for the nuclei count in assay [2] and in assay [3] were 108% and 93.8%, respectively. For the same molecule, the fluorescence slope in assay [4] is -0.511 (inactive); in assay [6] it was 0.00356 (inactive). Also, the NADPH fluorescence slope in assay [5] is -0.000121 (inactive).
Turning to `Cc1cccc(N(CC(N)=O)S(C)(=O)=O)c1C`, in assay [1], the cell count amounted to 369. In addition, the inhibition is -5.2% (inactive) in assay [1], -129% (inactive) in assay [3], 11% (inactive) in assay [7] and 14.1% (inactive) in assay [8]. Besides, in assay [2], the inhibition of aggregation is 6.8% (inactive). Besides, the nuclei count in assay [2] turned out to be 100%; in assay [3] it was 122%. Besides, the fluorescence slope in assay [4] was -0.551 (inactive); in assay [6], 0.00412 (inactive). In assay [5], the NADPH fluorescence slope was -0.000105 (inactive).
For `Cc1cc(C(=O)Nc2cc(C)n(Cc3ccc(Cl)cc3)n2)no1`, the cell count in assay [1] was 240. In addition, the inhibition in assay [1] was 9.5% (inactive); in assay [3], -39.5% (inactive); in assay [7] it was -11.3% (inactive); in assay [8], -27.1% (inactive). Moreover, in assay [2], the inhibition of aggregation was -10.6% (inactive). Further, the nuclei count in assay [2] came to 98.8%; in assay [3] it was 88.4%. Also, the fluorescence slope is -0.483 (inactive) in assay [4] and 0.0053 (inactive) in assay [6]. Besides, in assay [5], the NADPH fluorescence slope was -1.4e-05 (inactive).
On to `CCc1ccc(NS(=O)(=O)c2ccc3[nH]cc(C(=O)N4CCCCC4)c(=O)c3c2)cc1`, for which, in assay [1], the cell count was determined as 672. Besides, the inhibition is 13.7% (inactive) in assay [1], 2.5% (inactive) in assay [3], 20.2% (inactive) in assay [7] and 24.4% (inactive) in assay [8]. Also, the inhibition of aggregation in assay [2] was 14.2% (inactive). The nuclei count turned out to be 86% in assay [2] and 81.2% in assay [3]. The fluorescence slope in assay [4] was -0.562 (inactive); in assay [6] it was 0.00784 (inactive). The NADPH fluorescence slope in assay [5] is -5.7e-05 (inactive).
On to `CCOC(=O)N1CCN(C(=O)C(NS(=O)(=O)c2cccc3nsnc23)c2ccccc2)CC1` (centres undefined), for which, in assay [1], the cell count was determined as 588. Also, the inhibition in assay [1] is 1.5% (inactive); in assay [3] it was 51.1% (inactive); in assay [7], 3.16% (inactive); in assay [8] it was 9.73% (inactive). For the same molecule, the inhibition of aggregation in assay [2] was 13.3% (inactive). Moreover, the results for the nuclei count in assay [2] and in assay [3] were 106% and 81.6%, respectively. For the same molecule, the fluorescence slope was -0.599 (inactive) in assay [4] and 0.0056 (inactive) in assay [6]. For the same molecule, the NADPH fluorescence slope in assay [5] was 1.3e-05 (inactive).
Regarding `Cc1ccc(NC(=O)CSc2nnc(CCCCCNC(=O)OC(C)(C)C)o2)c(C)c1`, in assay [1], the cell count stood at 630. Further, the inhibition in assay [1] is -9.5% (inactive); in assay [3] it was -28.9% (inactive); in assay [7], 14.7% (inactive); in assay [8], 12.1% (inactive). Further, in assay [2], the inhibition of aggregation is 28.5% (inactive). Besides, the nuclei count in assay [2] came to 94.7%; in assay [3], 102%. The fluorescence slope in assay [4] was -0.546 (inactive); in assay [6], 0.00541 (inactive). Besides, the NADPH fluorescence slope in assay [5] is -4e-05 (inactive).
Regarding `NC(=O)C1(N2CCCCC2)CCN(C2CC(=O)N(Cc3cccs3)C2=O)CC1` (centres undefined), the cell count in assay [1] is 378. The inhibition in assay [1] was -2.6% (inactive); in assay [3] it was -117% (inactive); in assay [7] it was 10.3% (inactive); in assay [8], 20.4% (inactive). In assay [2], the inhibition of aggregation is 5.2% (inactive). For the same molecule, the figures for the nuclei count in assay [2] and in assay [3] were 82.9% and 84.9%, respectively. Moreover, the fluorescence slope in assay [4] was -0.458 (inactive); in assay [6], 0.00707 (inactive). For the same molecule, the NADPH fluorescence slope in assay [5] was -3.2e-05 (inactive).
Regarding `CCOc1ccc(N(CC(=O)NCC2CCCO2)S(=O)(=O)c2ccc(OC)c(OC)c2)cc1` (centres undefined), in assay [1], the cell count is 326. In addition, the inhibition is 3.5% (inactive) in assay [1], -47% (inactive) in assay [3], 10.6% (inactive) in assay [7] and 18.4% (inactive) in assay [8]. In addition, the inhibition of aggregation in assay [2] was -10.6% (inactive). In addition, the nuclei count in assay [2] was 107%; in assay [3], 112%. In addition, the fluorescence slope is -0.572 (inactive) in assay [4] and 0.00351 (inactive) in assay [6]. For the same molecule, the NADPH fluorescence slope in assay [5] is -3.5e-05 (inactive).
Take `CC1CCN(C(=O)c2ccc(C(=O)N3CCC(C)CC3)cc2)CC1`: in assay [1], the cell count was found to be 348. For the same molecule, the inhibition is 4.7% (inactive) in assay [1], 33.2% (inactive) in assay [3], 12.9% (inactive) in assay [7] and 12.8% (inactive) in assay [8]. The inhibition of aggregation in assay [2] was 2.4% (inactive). For the same molecule, the nuclei count is 95.8% in assay [2] and 76.8% in assay [3]. Moreover, the fluorescence slope was -0.459 (inactive) in assay [4] and 0.00464 (inactive) in assay [6]. The NADPH fluorescence slope in assay [5] was -3e-05 (inactive).
As for `CCN1CCN(C(=O)c2ccc3c(=O)n(C4CCCC4)c(=S)[nH]c3c2)CC1`, the cell count in assay [1] stood at 507. Further, the inhibition in assay [1] was -4.3% (inactive); in assay [3], -19.6% (inactive); in assay [7], -15.8% (inactive); in assay [8], -6.81% (inactive). Besides, the inhibition of aggregation in assay [2] is 8.5% (inactive). Besides, the results for the nuclei count in assay [2] and in assay [3] were 82.3% and 111%, respectively. Also, the fluorescence slope in assay [4] was -0.517 (inactive); in assay [6], 0.00572 (inactive). Also, the NADPH fluorescence slope in assay [5] is 6.6e-05 (inactive).
